CHO parental Ca – counter-screen: ATP calcium response change in parental CHO cells; parental CHO-K1, ATP-induced calcium, Fluo-8 fluorescence; 330,000 compounds, 0.63% hits; inhibition, % at 5.6 µM;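 active means inhibition above that plate's mean sample inhibition plus 3 SD, cut at about 26% in these data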;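 further: 0% = ATP-challenged DMSO wells and 100% = DMSO wells without ATP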
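Test system: untransfected parental CHO cell line. Compound: one dose, 5.6 µM nominal. Detection: intracellular calcium via Fluo-8 no-wash fluorescent dye. Measure: % inhibition. Benchmarks: ATP-challenged DMSO wells low, unchallenged DMSO wells high.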
TAAR1 agonist – agonists of human TAAR1 | CHO RD-HGA16 TAAR1, Fluo-8 calcium fluorescence; vehicle wells 0%, saturating PEA agonist 100% | activation, % at 3 µM | 360,000 compounds, 0.99% hits;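 active means activation above the mean activation of all test compounds in the run plus 3 SD, cut at about 38% in these data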
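Assay system – CHO-derived RD-HGA16 cells with stable Gα16 and human TAAR1 · Compound dosing – one-point dosing at 3 µM (nominal) · Incubation – 17-24 h seeding, 75 min 37 °C dye, 30 min RT · Measured by – kinetic Fluo-8 calcium fluorescence · Control set – DMSO vehicle as 0%, PEA at EC100 as 100% · Repeats – single well for each compound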
OX1R antag-1 – human HCRTR1 antagonism; O43613; CHO/OX1R cells, Fluo-8 calcium fluorescence, orexin A; inhibition, % at 5 µM; 330,000 compounds, 0.43% hits; AID 434989;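 active means inhibition above its plate's threshold, mean inhibition of all tested compounds on the plate plus 3 SD, cut at about 37% in these data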;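 further: 0% = orexin A challenge wells and 100% = SB-334867-A antagonist wells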
Target sequence (O43613 whole entry, looked up): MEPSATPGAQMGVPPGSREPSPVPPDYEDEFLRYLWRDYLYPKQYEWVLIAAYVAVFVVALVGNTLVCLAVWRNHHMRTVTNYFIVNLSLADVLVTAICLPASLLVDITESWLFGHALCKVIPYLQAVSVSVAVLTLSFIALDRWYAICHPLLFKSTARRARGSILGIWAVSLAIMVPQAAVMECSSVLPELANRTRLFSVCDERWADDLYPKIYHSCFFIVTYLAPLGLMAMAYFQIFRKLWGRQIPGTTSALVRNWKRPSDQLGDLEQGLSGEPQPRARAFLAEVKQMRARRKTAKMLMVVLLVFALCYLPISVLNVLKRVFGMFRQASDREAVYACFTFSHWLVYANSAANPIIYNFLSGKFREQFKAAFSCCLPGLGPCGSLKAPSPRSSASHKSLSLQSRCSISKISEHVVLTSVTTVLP
GPR7 antag – antagonists of human GPR7 (neuropeptides B/W receptor 1). P48145. GPR7-expressing cells, fluorescence antagonist assay. inhibition, % at 4.4 µM. 290,000 compounds, 1.1% hits; in the data active means inhibition above about 16%, passing the limit was not always enough;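 further: cells stimulated with the agonist NPW; 0% = agonist with vehicle and 100% = vehicle without agonist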
TAAR1 antagonist – antagonists of human TAAR1; Q96RJ0; CHO RD-HGA16 TAAR1, Fluo-8 calcium fluorescence, antagonist; inhibition, % at 3 µM; 360,000 compounds, 1.5% hits; AID 624466;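 active means inhibition above a per-plate cutoff, the mean inhibition of test compounds on that plate plus 3 SD, cut at about 49% in these data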;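 further: 0% = DMSO plus EC80 beta-PEA response and 100% = DMSO alone without agonist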
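test system = CHO RD-HGA16 cells bearing hTAAR1 | replication = singlicate | controls = DMSO-only wells and EC80 β-PEA-stimulated wells | reagent = EC80 β-phenethylamine stimulus | read-out basis = percent inhibition of PEA-evoked calcium signal, max/basal emission ratio | schedule = seeding 17-24 h prior, 75-min 37 °C, 30-min RT dye loading | signal = kinetic Fluo-8 calcium fluorescence measurement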
OX1R antag-2 – blocks the human orexin 1 receptor; OX1R-expressing cells, FRET antagonist read-out; 330,000 compounds, 1.8% hits; inhibition, % at 6.6 µM; in the data active means inhibition mostly above about 38%, no sharp cut-off; inactive means mostly below about 40%;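 further: 0% = agonist challenge alone and 100% = reference antagonist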
Numbers without * were called inactive; nt = no result shown. An excerpt weighted towards active compounds, which were near 4.5% of everything screened.

SMILES | CHO parental Ca | TAAR1 agonist | OX1R antag-1 | GPR7 antag | TAAR1 antagonist | OX1R antag-2
COc1cccc(S(=O)(=O)NCc2ccc(C(=O)Nc3ccc(Cl)c(Cl)c3)cc2)c1 | 42* | 8 | 35 | -17 | 32 | 47
COc1ccccc1Cc1c(-c2ccc(C#N)cc2)nc2ccc(C)cn12 | nt | 4 | nt | nt | 9 | nt
S=C(NCc1ccccc1)N1CCN(c2cccc(Cl)c2)CC1 | 13 | 6 | 20 | 32* | 12 | 27
COc1cccc(N2CCN(c3ncnc4c3[nH]c3ccc(F)cc34)CC2C)c1 (configuration not stated) | 96* | 27 | 99* | 84* | 93* | 86*
Nc1nc2ccccc2n1CCOc1ccc(F)cc1 | -6 | 4 | 3 | 14 | 21 | 6
CCCCCCC(=O)NC1CCCCN(C)C1=O (configuration not stated) | nt | 0 | nt | nt | 6 | nt
NC(=O)COc1ccc(-n2cnnn2)cc1 | -5 | 1 | -12 | -4 | -8 | 20
CC(OC(=O)c1ccc2ccccc2c1)C(=O)N(C)Cc1ccccc1 (configuration not stated) | -24 | 10 | 17 | nt | 18 | 38*
Cc1ccc(-c2nc3ccc([N+](=O)[O-])cc3[nH]2)cc1 | -11 | 14 | -6 | 54* | 0 | 48
COC(=O)C1=C(C)N(CC(C)C)C(=S)NC1c1ccc(Cl)cc1 (configuration not stated) | nt | -2 | nt | nt | -11 | nt
Cc1ccc(-c2ccc(=O)n(Cc3ccc(F)cc3)n2)cc1 | 3 | -3 | -13 | 11 | 5 | 1
O=C(c1ccco1)N1CCN(C(=O)c2ccco2)CC1 | nt | 0 | nt | nt | -23 | nt
Cc1ccc(C(=O)N[C@H](C(=O)Nc2cccc(S(=O)(=O)N3CCOCC3)c2)C(C)C)cc1 | nt | -2 | nt | nt | -22 | nt
CC(=O)Nc1ccc(S(=O)(=O)N2CCCC2)cc1 | -9 | -1 | -3 | -7 | -5 | 15
Cc1ccccc1Cn1c(C)nc2ccccc21 | 41* | 3 | 13 | 8 | 13 | 64
C=CCOc1ccc(/C=N/NC(=O)c2cc3c(OC)cc(OC)cc3[nH]2)cc1 | -20 | 7 | 14 | -20 | 35 | 48*
Cc1[nH]c2c(C)cccc2c1CCNC(=O)c1ccc2c(c1[N+](=O)[O-])C(=O)c1ccccc1C2=O | 2 | 4 | 5 | -3 | 20 | 75
COc1ccc(CCNC(=O)c2cc3c(=O)n4ccccc4nc3n(CCCN3CCOCC3)c2=N)cc1OC | -18 | 1 | 8 | -1 | -5 | 74*
O=C(Cn1cnc2cc([N+](=O)[O-])ccc2c1=O)NCCc1ccc(F)cc1 | -12 | 3 | -14 | -6 | -4 | 42
COc1ccc(Cc2n[nH]c(=S)n2NC(=O)Nc2ccc(Cl)c(Cl)c2)cc1 | 52* | 12 | 30 | 15 | -27 | 58*
CC(=O)N(C1=C(Cl)C(=O)c2ccccc2C1=O)C1CCCCC1 | 38* | 42* | 22 | -19 | 40 | 71*
C=CCOc1ccc(C=CC(=O)c2c(O)c(OC)c(OC)c(OC)c2OC)cc1 | nt | 2 | nt | nt | 69* | nt
O=C(NS(=O)(=O)c1cccc(F)c1)[C@H]1O[C@@H](n2ccc(=O)[nH]c2=O)[C@H](O)[C@@H]1O | nt | 2 | nt | nt | -28 | nt
CN(C=[N+](C)C)c1cccc2c1C(=O)c1ccccc1C2=O | -2 | 1 | -12 | -10 | -3 | 75*
Cc1ccc(Oc2cccc3c2S(=O)(=O)N([C@H](C)c2ccccc2)C[C@@H](COCc2ccccc2)O3)cc1 | nt | 4 | nt | nt | -4 | nt
COc1cc2c(c(OC)c1OC)-c1ccc(OC)c(=O)cc1C(NC(=O)c1ccccc1)CC2 (configuration not stated) | nt | 0 | nt | nt | -12 | nt
CCc1ccc(C2CC(c3ccc(C)cc3)Nc3nc(N)nn32)cc1 (configuration not stated) | -8 | 3 | -22 | 7 | -24 | 19
NC(=O)COC(=O)c1ccc2c(c1)S(=O)(=O)c1ccccc1C2=O | -8 | 0 | -11 | -20 | -5 | 64*
Cc1cccc2sc(N(CCCN(C)C)C(=O)c3ccc(S(=O)(=O)N4CCc5ccccc5C4)cc3)nc12 | -12 | 39* | -13 | 21 | 33 | 16
